Values after ≈ are worked out from the molar mass of the structure shown.
Tests used:
[1] = WHO-TDR: Cytotoxicity; format: toxicity, cell-based; conditions: human, MRC5 cells
[2] = system: Plasmodium falciparum K1; assay: WHO-TDR: Malaria; format: functional, organism-based, Homo sapiens; conditions: Erythrocyte
Summary of the method: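 Previously published standard procedures, including a reference drug as positive control, were used to screen whole Plasmodium falciparum K1 parasites inside human red blood cells. IC50 is the measure of antiplasmodial potency. The compounds were a 10,000-member diverse Life Chemicals library.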

[3] = system: Trypanosoma cruzi; assay: WHO-TDR: Chagas disease; format: functional, organism-based, Homo sapiens; conditions: MRC5
Summary of the method: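 Intracellular amastigotes of the Trypanosoma cruzi Tulahuen CL2 beta-galactosidase strain, grown in MRC-5SV2 human lung fibroblast host cells, were tested in a whole-organism screen. The compounds came from a 10,000-member diverse Life Chemicals library that had been filtered for drug-likeness and reactive groups. Previously published standard procedures were followed, with a reference drug as positive control, and potency is reported as IC50.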

[4] = system: Trypanosoma brucei brucei; assay: WHO-TDR: Human African Trypanosomiasis (HAT); format: functional, organism-based; conditions: Squib-427
Summary of the method: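 In this whole-organism screen, the target was the bloodstream form of Trypanosoma brucei, strain Squib 427. A diverse set of 10,000 compounds from Life Chemicals, previously filtered for drug-likeness and reactive groups, was assayed by standard published procedures using reference drugs as positive controls. Each value is an IC50 for antiparasitic potency.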

[5] = system: Leishmania infantum; assay: WHO-TDR: Leishmaniasis; format: functional, organism-based, Mus musculus; conditions: Macrophage
Summary of the method: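 Intracellular amastigotes of Leishmania infantum MHOM/MA(BE)/67, hosted in murine peritoneal macrophages, were exposed to compounds from a 10,000-member diverse library supplied by Life Chemicals. The library had been filtered for drug-likeness and reactive groups. The reported IC50 expresses antiparasitic potency.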

[6] = system: Schistosoma mansoni; assay: WHO-TDR: Schistosomiasis; format: functional; set-up: concentration or dose not given beside the values
Summary of the method: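 Larval and/or adult Schistosoma mansoni (Puerto Rican strain) were tested whole against 10,000 diverse compounds from Life Chemicals. The procedure was a previously published standard one, using a reference drug as positive control. Results are expressed as percent inhibition and IC50.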

[7] = system: Onchocerca ochengi; assay: (§1) WHO-TDR: Onchocerciasis; format: functional; set-up: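 at 12.5 µM on microfilariae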
Summary of the method: (§2)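 Onchocerca ochengi or Onchocerca lienalis, animal pathogens used as surrogates for the human parasite, were screened as whole microfilariae against a 10,000-compound diverse library from Life Chemicals. The reported measures of activity are percent inhibition and IC50.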

[8] = system: Onchocerca ochengi; assay: as §1; format: functional; set-up: concentration or dose not given beside the values; summary of the method: as §2; remark: listed apart in the source

Structure (SMILES)	IC50 [1]	IC50 [2]	IC50 [3]	IC50 [4]	IC50 [5]	% Inhibition [6]	% Inhibition [7]	% Inhibition [8]
O=C(c1ccco1)N1CCN(c2ccc(-c3cccs3)nn2)CC1	> 10.2 µg/mL	5.12 µg/mL (≈ 15 µM)	> 10.2 µg/mL	> 10.2 µg/mL	> 10.2 µg/mL	0%	100%	0%
Cc1cc(C(=O)Nc2nc(-c3ccc4c(c3)OCCO4)cs2)n(C)n1	> 10.7 µg/mL	> 10.7 µg/mL	> 10.7 µg/mL	> 10.7 µg/mL	> 10.7 µg/mL	0%	100%	0%
Cc1cc(NC(=O)c2cccs2)n(-c2nc3c(c(=O)[nH]2)CCC3)n1	2.03 µg/mL (≈ 5.94 µM)	10.2 µg/mL (≈ 30 µM)	0.56 µg/mL (≈ 1.64 µM)	3.2 µg/mL (≈ 9.37 µM)	5.3 µg/mL (≈ 15.5 µM)	0%	0%	0%
O=C(Cc1csc(NS(=O)(=O)c2ccc(Cl)cc2)n1)Nc1ccc(F)c(F)c1	> 13.3 µg/mL	> 13.3 µg/mL	> 13.3 µg/mL	> 13.3 µg/mL	> 13.3 µg/mL	0%	100%	0%
Cc1nn2c(=O)[nH]c(SCc3ccccn3)nc2c1-c1ccccc1	> 10.5 µg/mL	> 10.5 µg/mL	> 10.5 µg/mL	> 10.5 µg/mL	> 10.5 µg/mL	0%	100%	0%
O=S(=O)(Nc1nc2c(Cl)cccc2s1)c1ccc(Cl)s1	> 11 µg/mL	> 11 µg/mL	10.4 µg/mL (≈ 28.5 µM)	> 11 µg/mL	> 11 µg/mL	0%	100%	0%
O=C(Nc1nc(CSCc2ccc(F)cc2)cs1)c1ccco1	> 10.5 µg/mL	> 10.5 µg/mL	> 10.5 µg/mL	> 10.5 µg/mL	> 10.5 µg/mL	0%	100%	0%
O=C(NCCc1c[nH]c2ccccc12)c1n[nH]c2ccccc12	> 9.13 µg/mL	> 9.13 µg/mL	8.2 µg/mL (≈ 27 µM)	> 9.13 µg/mL	> 9.13 µg/mL	0%	100%	0%
O=C1CC(CNS(=O)(=O)c2ccccc2C(F)(F)F)CN1c1ccc(Cl)cc1 (stereo not drawn)	> 13 µg/mL	> 13 µg/mL	4.11 µg/mL (≈ 9.49 µM)	4.25 µg/mL (≈ 9.83 µM)	> 13 µg/mL	0%	100%	0%
CCOC(=O)c1ccccc1NC(=O)CSc1ncc(-c2ccccc2)[nH]1	> 11.4 µg/mL	> 11.4 µg/mL	> 11.4 µg/mL	> 11.4 µg/mL	> 11.4 µg/mL	0%	100%	0%
COc1cc(CSc2nc(CC(=O)NCc3ccco3)cs2)cc(OC)c1	7.55 µg/mL (≈ 18.7 µM)	> 12.1 µg/mL	2.99 µg/mL (≈ 7.4 µM)	> 1.21 µg/mL	> 12.1 µg/mL	0%	100%	0%
CCOc1ccc(N2CC(CNS(=O)(=O)c3cccc(C(F)(F)F)c3)CC2=O)cc1 (stereo not drawn)	> 13.3 µg/mL	> 13.3 µg/mL	> 13.3 µg/mL	> 13.3 µg/mL	> 13.3 µg/mL	0%	100%	0%
C=CCN1C(=O)C(C)(C)COc2ccc(NS(=O)(=O)c3ccc4c(c3)CCCC4)cc21	> 13.2 µg/mL	> 13.2 µg/mL	11.4 µg/mL (≈ 26 µM)	> 13.2 µg/mL	4.28 µg/mL (≈ 9.71 µM)	0%	100%	0%
Cc1ccc(Cl)c2sc(N3CCN(C)CC3)nc12	> 9.55 µg/mL	3.31 µg/mL (≈ 11.7 µM)	2.38 µg/mL (≈ 8.46 µM)	3.05 µg/mL (≈ 10.8 µM)	> 9.55 µg/mL	0%	100%	0%
CCCN1C(=O)C(C)(C)COc2cc(NS(=O)(=O)Cc3ccc(C)cc3)ccc21	> 12.5 µg/mL	> 12.5 µg/mL	> 12.5 µg/mL	4.62 µg/mL (≈ 11.1 µM)	> 12.5 µg/mL	0%	100%	60%
O=C(NCCC1=CCCCC1)c1n[nH]c2ccccc12	> 8.08 µg/mL	> 8.08 µg/mL	> 8.08 µg/mL	> 8.08 µg/mL	> 8.08 µg/mL	0%	100%	0%
